From PubChem BioAssay
FN deposit inh = inhibitors of fibronectin matrix deposition, primary screen, AH1F cells, Alexa488-fibronectin fluorescence, plate reader. AH1F fibroblasts, overnight. inhibition, % at 12.6 µM. actives 0.086% (n = 350,000);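 active = mean inhibition across replicates of 30% or more, regardless of how many single replicates reach that level; inconclusive = mean under 30% yet at least half of replicates reach 30%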;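 note: positive control wells lacked labelled fibronectin entirely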
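Measured by – fluorescence 485/525 nm · System – AH1F fibroblast monolayer, labelled fibronectin deposition · Amount – 10000 cells per well · Buffer or medium – serum-reduced DMEM (2% serum) · Doses – single dose, pinned · Also added – fluorescent fibronectin at 24 nM final · Schedule – 1 h cell attachment, overnight exposure to compound and label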
DENV2 CPE rescue = inhibitors of DENV2 cytopathic effect, primary screen, cell-based, plate reader, single concentration; CPE inhibition, % at 9.99 µM; DENV2-infected cells, cytopathic effect rescue; actives 1.7% (n = 350,000); in the data active = CPE inhibition above about 20%, passing the limit was not always enough; inconclusive = no clear call, values can overlap the other calls; tested in BHK-21 cells;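 note: 0% = median of neutral control wells and 100% = median of positive control wells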
Xi reactivation = activators of inactive X chromosome reactivation, primary screen, imaging, XiGFP fibroblasts, GFP high-content imaging, set 2; XiGFP mouse fibroblasts, % GFP-positive cells imaging, 3 d; cells co-treated with 5-aza-dC sensitizer; scaled so ellipticine positive control = 100%; activation, % at 7.58 µM; actives 0.055% (n = 360,000);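 active = mean normalized replicate activation at least 10% and every replicate at or above 10%; inconclusive = only one of the two criteria met; inactive = mean below 10% and not all replicates reach 10%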;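 note: 0% = median of on-plate neutral control wells and 100% = ellipticine 6 µM median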
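Material: XiGFP fibroblasts, SV40-immortalized. Buffer or medium: DMEM plus 5-aza-dC sensitizer. Compound: single concentration per compound, delivered by pin transfer. Times: 3 days compound exposure. Controls: ellipticine 6 µM.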
FGF22 binding = binders of human FGF22 protein, primary screen, FGF22 synaptogenesis inhibitor project, biophysical, thermal shift, single point; Fibroblast growth factor 22 (Homo sapiens), Q9HCT0; recombinant FGF22 thermal shift, SYPRO orange fluorescence; percent of sucrose octasulfate shift, DMSO zero; activity (Tm shift, normalised), % at 9.99 µM; actives 1.5% (n = 340,000);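 active = mean Tm shift, scaled 0 neutral to 100 positive control, at about 1.3% or above, every replicate too, limit read from the data; inconclusive = no clear call, values can overlap the other calls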
Target sequence (Q9HCT0 whole entry, looked up): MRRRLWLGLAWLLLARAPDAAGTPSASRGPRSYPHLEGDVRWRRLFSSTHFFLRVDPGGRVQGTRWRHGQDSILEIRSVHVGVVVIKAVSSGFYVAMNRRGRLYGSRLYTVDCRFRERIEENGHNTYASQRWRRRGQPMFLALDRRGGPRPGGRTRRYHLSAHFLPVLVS
ARNT TACC3 PPI = disruptors of ARNT/TACC3 protein interaction, primary screen, biochemical, AlphaScreen, single concentration. actives 0.66% (n = 390,000). AlphaScreen His-ARNT PAS-B/GST-TACC3 binding, luminescence; TACC3 fragment carries E629A point mutation. inhibition, % at 9.99 µM. Transforming acidic coiled-coil-containing protein 3 (Homo sapiens), Q9Y6A5;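 active = mean inhibition of replicates at least 50% and at least half of replicates each reaching 50%; inconclusive = half or more replicates reach 50% but mean below 50%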;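 note: 0% = complete ARNT plus TACC3 wells and 100% = ARNT alone without TACC3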
SIRT5 inh = SIRT5 desuccinylase inhibitors, primary screen, biochemical, fluorescence imaging, single point, set 5. inhibition, % at 15 µM. NAD-dependent protein deacylase sirtuin-5, mitochondrial (Homo sapiens), Q9NXA8. actives 1.1% (n = 330,000). AID 652115, 2013. Purified SirT5, succinyl-peptide AMC, trypsin-coupled fluorescence; in the data active = inhibition above about 15%; inconclusive = no clear call, values can overlap the other calls
Target sequence (Q9NXA8 whole entry, looked up): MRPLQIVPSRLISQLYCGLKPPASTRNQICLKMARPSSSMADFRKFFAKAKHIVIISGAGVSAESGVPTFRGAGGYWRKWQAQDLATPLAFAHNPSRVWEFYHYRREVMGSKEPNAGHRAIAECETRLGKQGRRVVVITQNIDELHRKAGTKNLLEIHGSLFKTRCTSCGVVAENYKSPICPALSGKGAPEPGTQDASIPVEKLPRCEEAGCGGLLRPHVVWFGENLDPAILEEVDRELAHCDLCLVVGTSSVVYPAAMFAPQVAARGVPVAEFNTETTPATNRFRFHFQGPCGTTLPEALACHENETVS
* marks the source's active call; other numbers are inactive results; ? = inconclusive; . = no result shown; ! = not active in a repeat. The list is not random: actives were taken first. Their share in the collection is about 3.8%.

SMILES | FN deposit inh | DENV2 CPE rescue | Xi reactivation | FGF22 binding | ARNT TACC3 PPI | SIRT5 inh
O=C(O)C1CN(c2ncccc2[N+](=O)[O-])C1 | -3 | 0 | 0 | 43* | -6 | 1
Cc1ccc(NS(=O)(=O)c2ccc(C(=O)NNC(=O)c3ccccc3O)cc2)cc1 | 4 | -7 | 0 | 0 | 24 | 2
Cc1ccc(NC(=O)C[C@H]2CC[C@H]3[C@@H](COc4ccc(NC(=O)C5CCCCC5)cc4C(=O)N3C)O2)cc1 | 2 | -14 | 0 | . | . | .
CCC(=O)N1[C@H](CO)[C@@H](c2ccccc2)C12CN(Cc1nccs1)C2 | . | 73* | 0 | 0 | . | -5
CCOC(=O)C1=C(CS(=O)(=O)c2ccccc2)NC(=O)NC1c1ccccc1 (centres undefined) | 0 | . | . | . | 1 | .
CN1CCCCN2[C@H](CO)[C@H](c3ccc(C4=CCCC4)cc3)[C@H]2C1 | . | 29* | 0 | 0 | 10 | -5
Cc1cccc(NC(=O)CNC(=O)COc2ccc(C(=O)c3ccc(F)cc3)cc2)c1C | 12 | . | 0 | . | -11 | .
CCOC(=O)C1=C(CS(=O)(=O)c2ccccc2)NC(=O)NC1c1cccc(OC)c1 (centres undefined) | -14 | -3 | 0 | 44* | . | 0
CC(C)c1cccc(NC(=O)C[C@H]2CC[C@H]3[C@@H](COc4ccc(NC(=O)NCc5ccccc5)cc4C(=O)N3C)O2)c1 | 9 | -12 | 0 | 0 | 14 | 5
CC(C)NC(=O)N1CC(=O)N2[C@H](CO)[C@@H](c3ccc(C#CCN(C)C)cc3)[C@@H]2C1 | . | 14 | 0 | . | . | -4
CCC(=O)N[C@@H]1CC[C@@H](CC(=O)NCc2ccc(OC)cc2)O[C@@H]1CO | . | 18 | 1 | 0 | -1 | -4
COc1cccc(C2c3c(oc4ccccc4c3=O)C(=O)N2Cc2ccco2)c1 (centres undefined) | -11 | 4 | 0 | 0 | 47* | -4
CCO[C@H]1OC(C(=O)NC2CC2)=C[C@@H](c2ccc(C(F)(F)F)cc2)[C@@H]1CCCO | 0 | 25*! | 0 | 0 | 10 | 8
COCC#Cc1cnc2c(c1)C(=O)N([C@@H](C)CO)C[C@@H](C)[C@H](CN(C)C(=O)Nc1cc(F)ccc1F)O2 | -12 | 5 | 0 | 0 | -6 | 1
C[C@@H]1CN([C@@H](C)CO)C(=O)c2cc(NC(=O)CCC(F)(F)F)ccc2O[C@@H](C)CCCCO[C@@H]1CN(C)C(=O)Cc1ccccc1 | -15 | -2 | 1 | 0 | -15 | .
CC(C)NC(=O)Nc1ccc2c(c1)C(=O)N(C)[C@@H]1CC[C@H](CC(=O)NC3CCCCC3)O[C@@H]1CO2 | -5 | -3 | 0 | 0 | -6 | .
Cc1cccc(CSCCNC(=O)CCSc2ccccc2)c1 | 3 | 1 | 0 | 44* | . | -5
FC(F)(F)c1cc(Cl)c2nc(-c3ccccc3)c(Cc3ccccc3)n2c1 | 15 | 5 | 1 | 0 | . | 1
OC1(c2ccc(Cl)cc2)CCN(Cc2c[nH]c3ccccc23)CC1 | . | 56* | 0 | 0 | 10 | 4
COc1ccc(-c2nn(CCC(=O)O)cc2/C=C2\SC(N)=NC2=O)cc1OC | 14 | -9 | 0 | 0 | 8 | 28*
CC(C)NC(=O)Nc1ccc2c(c1)CC(=O)N([C@@H](C)CO)C[C@H](C)[C@H](CN(C)Cc1ccc(C(=O)Nc3ccccc3N)cc1)O2 | . | 12 | -1 | 0 | . | -6
CC(NC(=O)c1c(N)[nH]c(C(=O)c2ccc(Cl)cc2)c1-c1ccc(Br)cc1)c1cccc2ccccc12 (centres undefined) | -1 | 39* | 1 | 0 | . | -2
O=C(O)CN1CCc2ccccc2C1 | . | 10 | 0 | 43* | -2 | -3
C[C@@H]1CCCCO[C@@H](CN(C)C(=O)C2CCCCC2)[C@H](C)CN([C@@H](C)CO)C(=O)c2cc(NC(=O)Nc3ccc(F)cc3)ccc2O1 | . | 25* | 0 | 0 | -5 | 19*
COc1ccccc1C(=O)N1CCN(Cc2c[nH]c3ccccc23)CC1 | -2 | -2 | 0 | 0 | -5 | -4
SMILES | FN deposit inh | DENV2 CPE rescue | Xi reactivation | FGF22 binding | ARNT TACC3 PPI | SIRT5 inh
COc1ccc(C(=O)N2CCN(C(=O)c3cc(OC)c(OC)c(OC)c3)CC2)cc1 | . | . | . | . | -1 | .
CC(C)(C)NC(=O)C(c1ccncc1)n1c(=O)c(-c2ccco2)nc2ccccc21 (centres undefined) | 0 | 31* | 0 | 0 | . | -3
C[C@@H]1CN([C@@H](C)CO)C(=O)c2cc(NS(=O)(=O)c3cn(C)cn3)ccc2O[C@@H](C)CCCCO[C@@H]1CN(C)Cc1ccc(C(F)(F)F)cc1 | . | . | -1 | 0 | 3 | 15*
Cc1ccc(/C(O)=C2/C(=O)C(=O)N(CCN3CCOCC3)C2c2cccnc2)cc1 (centres undefined) | 4 | . | . | . | -7 | .
CNC(=O)C[C@@H]1CC[C@H]2[C@@H](COc3ccc(NC(=O)c4ccccc4OC)cc3C(=O)N2C)O1 | -8 | -7 | 0 | . | 1 | -7
CC(C)SCc1cc(N2CCCC2)nc(-c2ccccc2)n1 | 6 | 26* | 0 | 0 | . | -5
